# Data from ChEMBL document CHEMBL1129501 (J Med Chem, 1996).
# Columns and labels:
# Phosphodiesterase 1 [1] = biological target: T1, Phosphodiesterase 1 (Homo sapiens, UniProt P54750+Q01064+Q14123); assay: Antagonistic potency against calmodulin-dependent cyclic AMP phosphodiesterase relative to Idoxifene; format: functional; conditions: Canis lupus familiaris
# Phosphodiesterase 1 [2] = biological target: T1, Phosphodiesterase 1; assay: Inhibitory activity against calmodulin-dependent Phosphodiesterase was reported.; format: protein assay, Canis lupus familiaris
# Procedure, shortened: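 Calmodulin-dependent cAMP phosphodiesterase, 8-[3H]-cAMP substrate. Tritiated AMP converted to adenosine with snake venom 5'-nucleotidase. Nucleosides separated from substrate on Dowex anion exchanger, eluted with 3 mM acetic acid. Basal calmodulin-independent activity measured with 1 mM EGTA. Compounds in DMSO at several concentrations. IC50 against calmodulin-dependent activity, mean of triplicates ± standard error.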
# [3] = biological target: Estrogen receptor (Rattus norvegicus) (UniProt P06211+Q62986)
# Phosphodiesterase 1 [4] = biological target: T1, Phosphodiesterase 1; assay: Antagonistic potency against calmodulin-dependent cyclic AMP phosphodiesterase relative to 4-Iodotamoxifen; format: functional; conditions: Canis lupus familiaris
Structure (SMILES),Relative potency (Phosphodiesterase 1 [1]),IC50 (Phosphodiesterase 1 [2]),Binding affinity [3],Relative potency (Phosphodiesterase 1 [4])
CC/C(=C(\c1ccc(I)cc1)c1ccc(OCCCCCCCCN2CCCC2)cc1)c1ccccc1,7.5,0.2 µM,3.5,
CC/C(=C(\c1ccc(I)cc1)c1ccc(OCCCCCN2CCCC2)cc1)c1ccccc1,1.9,0.8 µM,8,
CC/C(=C(\c1ccc(I)cc1)c1ccc(OCCCCCCCCCN2CCCC2)cc1)c1ccccc1,7.5,0.2 µM,1.5,
CC/C(=C(\c1ccc(I)cc1)c1ccc(OCCCCCCCN2CCCC2)cc1)c1ccccc1,7.5,0.2 µM,3,
CC/C(=C(\c1ccc(I)cc1)c1ccc(OCCN2CCCC2)cc1)c1ccccc1 [IDOXIFENE],,1.5 µM,,
CC/C(=C(\c1ccc(I)cc1)c1ccc(OCCCCCCN2CCCC2)cc1)c1ccccc1,3,0.5 µM,4,
CC/C(=C(\c1ccc(I)cc1)c1ccc(OCCCCN2CCCC2)cc1)c1ccccc1,1.5,1 µM,9,
CC/C(=C(\c1ccc(I)cc1)c1ccc(OCCN(C)C)cc1)c1ccccc1,,2.3 µM,8,1
CC/C(=C(\c1ccc(I)cc1)c1ccc(OCCCN2CCCC2)cc1)c1ccccc1,1.4,1.1 µM,23,

# Continued, values first:
Relative potency (Phosphodiesterase 1 [1]),IC50 (Phosphodiesterase 1 [2]),Binding affinity [3],Relative potency (Phosphodiesterase 1 [4]),Structure (SMILES)
,2.2 µM,25,1.1,CC/C(=C(\c1ccc(I)cc1)c1ccc(OCCCCN(C)C)cc1)c1ccccc1
0.9,1.6 µM,0.4,,CC/C(=C(\c1ccc(I)cc1)c1ccc(OCCCCCCCCCCN2CCCC2)cc1)c1ccccc1
,1.2 µM,0.4,1.9,CC/C(=C(\c1ccc(I)cc1)c1ccc(OCCCCCCCCCCN(C)C)cc1)c1ccccc1
,2 µM,8,1.2,CC/C(=C(\c1ccc(I)cc1)c1ccc(OCCCN(C)C)cc1)c1ccccc1
,0.4 µM,8,5.8,CC/C(=C(\c1ccc(I)cc1)c1ccc(OCCCCCCN(C)C)cc1)c1ccccc1
,0.6 µM,6,3.8,CC/C(=C(\c1ccc(I)cc1)c1ccc(OCCCCCN(C)C)cc1)c1ccccc1
,0.3 µM,2,7.7,CC/C(=C(\c1ccc(I)cc1)c1ccc(OCCCCCCCCN(C)C)cc1)c1ccccc1
